# Laboratory results from ChEMBL document CHEMBL1137074, “Novel N-arylpyrazolo[3,2-c]-based ligands for the glucocorticoid receptor: receptor binding and in vivo activity” (J Med Chem, 2004).
# Key:
# Glucocorticoid receptor [1] = molecular target: T1, Glucocorticoid receptor (Homo sapiens, UniProt P04150); test: Ability to induce human IL-6 assay in A549 lung carcinoma cell line.; type: functional, cell-based
# T1 sequence (P04150 whole entry): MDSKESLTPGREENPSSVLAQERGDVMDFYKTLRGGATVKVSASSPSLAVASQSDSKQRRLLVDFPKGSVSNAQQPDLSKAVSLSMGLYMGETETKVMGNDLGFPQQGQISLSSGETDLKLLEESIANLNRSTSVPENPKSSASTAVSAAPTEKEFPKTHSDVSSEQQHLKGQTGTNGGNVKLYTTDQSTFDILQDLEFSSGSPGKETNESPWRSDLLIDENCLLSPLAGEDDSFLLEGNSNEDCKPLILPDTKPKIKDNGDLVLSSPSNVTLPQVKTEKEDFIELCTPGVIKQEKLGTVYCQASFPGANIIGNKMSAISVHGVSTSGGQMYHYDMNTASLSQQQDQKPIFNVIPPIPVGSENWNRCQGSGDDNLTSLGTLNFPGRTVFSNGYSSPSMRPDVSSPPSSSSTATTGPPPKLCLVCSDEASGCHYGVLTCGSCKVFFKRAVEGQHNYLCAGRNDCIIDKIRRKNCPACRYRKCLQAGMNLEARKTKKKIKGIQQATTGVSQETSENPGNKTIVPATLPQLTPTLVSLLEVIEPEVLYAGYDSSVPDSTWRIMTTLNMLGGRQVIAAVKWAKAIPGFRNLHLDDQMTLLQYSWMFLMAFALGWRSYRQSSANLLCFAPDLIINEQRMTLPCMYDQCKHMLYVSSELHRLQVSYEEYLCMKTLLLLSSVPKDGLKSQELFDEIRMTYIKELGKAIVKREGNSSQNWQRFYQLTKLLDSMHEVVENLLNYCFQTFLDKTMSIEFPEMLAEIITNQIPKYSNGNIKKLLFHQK
# Androgen receptor = molecular target: T2, Androgen receptor (Homo sapiens, UniProt P10275); test: Binding affinity for human androgen receptor
# T2 sequence (P10275 whole entry): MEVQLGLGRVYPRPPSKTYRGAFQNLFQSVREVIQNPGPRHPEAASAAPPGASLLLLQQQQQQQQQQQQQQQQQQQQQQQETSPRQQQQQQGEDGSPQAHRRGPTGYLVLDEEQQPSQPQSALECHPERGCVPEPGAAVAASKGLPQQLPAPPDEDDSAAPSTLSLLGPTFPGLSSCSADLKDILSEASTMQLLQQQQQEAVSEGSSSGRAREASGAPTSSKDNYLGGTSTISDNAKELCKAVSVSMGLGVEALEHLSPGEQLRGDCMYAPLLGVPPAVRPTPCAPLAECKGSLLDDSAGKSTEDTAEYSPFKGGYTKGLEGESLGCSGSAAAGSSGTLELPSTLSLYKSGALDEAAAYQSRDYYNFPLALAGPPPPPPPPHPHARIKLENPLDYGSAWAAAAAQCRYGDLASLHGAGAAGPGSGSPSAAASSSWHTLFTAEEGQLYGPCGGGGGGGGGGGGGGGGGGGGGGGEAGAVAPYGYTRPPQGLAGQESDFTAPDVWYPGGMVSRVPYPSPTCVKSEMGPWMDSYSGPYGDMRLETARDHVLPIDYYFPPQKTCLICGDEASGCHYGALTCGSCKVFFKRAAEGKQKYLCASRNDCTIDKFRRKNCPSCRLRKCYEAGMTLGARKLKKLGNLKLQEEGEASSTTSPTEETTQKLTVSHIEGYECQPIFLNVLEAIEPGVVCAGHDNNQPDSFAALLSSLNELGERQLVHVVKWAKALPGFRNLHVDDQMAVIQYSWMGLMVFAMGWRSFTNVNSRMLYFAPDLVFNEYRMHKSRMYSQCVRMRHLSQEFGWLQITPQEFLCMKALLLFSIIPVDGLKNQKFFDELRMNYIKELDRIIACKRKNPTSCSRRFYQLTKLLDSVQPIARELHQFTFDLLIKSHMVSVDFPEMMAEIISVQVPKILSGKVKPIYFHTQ
# Estrogen receptor = molecular target: T3, Estrogen receptor (Homo sapiens, UniProt P03372); test: Binding affinity for human Estrogen receptor alpha
# T3 sequence (P03372 whole entry): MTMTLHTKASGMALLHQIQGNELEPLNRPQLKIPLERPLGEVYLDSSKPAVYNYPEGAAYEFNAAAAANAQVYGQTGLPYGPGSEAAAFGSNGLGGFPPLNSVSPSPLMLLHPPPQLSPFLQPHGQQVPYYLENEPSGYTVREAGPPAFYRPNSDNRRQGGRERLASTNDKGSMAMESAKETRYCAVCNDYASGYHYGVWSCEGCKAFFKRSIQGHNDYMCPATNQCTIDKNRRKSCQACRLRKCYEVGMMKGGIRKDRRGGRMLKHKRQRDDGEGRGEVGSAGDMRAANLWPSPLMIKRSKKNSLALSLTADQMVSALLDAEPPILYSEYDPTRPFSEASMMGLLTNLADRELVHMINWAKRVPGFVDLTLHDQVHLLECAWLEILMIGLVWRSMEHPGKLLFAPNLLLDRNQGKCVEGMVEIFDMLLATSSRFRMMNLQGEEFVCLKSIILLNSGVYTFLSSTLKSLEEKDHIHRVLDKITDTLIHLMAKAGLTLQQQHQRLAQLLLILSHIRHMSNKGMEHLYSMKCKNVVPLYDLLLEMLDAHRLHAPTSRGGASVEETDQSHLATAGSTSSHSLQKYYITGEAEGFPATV
# Glucocorticoid receptor [2] = molecular target: T1, Glucocorticoid receptor; test: Binding affinity for human glucocorticoid receptor
# Glucocorticoid receptor [3] = molecular target: T1, Glucocorticoid receptor; test: Compound was tested for inhibitory activity towards human glucocorticoid receptor
# Mus musculus = test: Ability to induce mouse macrophage IL-6 assay in peritoneal exudate cells harvested by […] from C57BI/6 mice.; type: functional, cell-based
# Procedure, shortened: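 Thioglycolate-elicited peritoneal exudate cells from C57Bl/6 mice, harvested day 3 in PBS/heparin, washed and resuspended at 5.6×10^5 cells/mL in RPMI 1640 with 10% heat-inactivated FCS. Compound (typically 3 μM final) preincubated 1 h at 37 °C, 5% CO2, then LPS or TNF added, 24 h. Supernatant IL-6 read; duplicate wells, three experiments.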
# Progesterone receptor = molecular target: T4, Progesterone receptor (Homo sapiens, UniProt P06401); test: Binding affinity towards human progesterone receptor
# T4 sequence (P06401 whole entry): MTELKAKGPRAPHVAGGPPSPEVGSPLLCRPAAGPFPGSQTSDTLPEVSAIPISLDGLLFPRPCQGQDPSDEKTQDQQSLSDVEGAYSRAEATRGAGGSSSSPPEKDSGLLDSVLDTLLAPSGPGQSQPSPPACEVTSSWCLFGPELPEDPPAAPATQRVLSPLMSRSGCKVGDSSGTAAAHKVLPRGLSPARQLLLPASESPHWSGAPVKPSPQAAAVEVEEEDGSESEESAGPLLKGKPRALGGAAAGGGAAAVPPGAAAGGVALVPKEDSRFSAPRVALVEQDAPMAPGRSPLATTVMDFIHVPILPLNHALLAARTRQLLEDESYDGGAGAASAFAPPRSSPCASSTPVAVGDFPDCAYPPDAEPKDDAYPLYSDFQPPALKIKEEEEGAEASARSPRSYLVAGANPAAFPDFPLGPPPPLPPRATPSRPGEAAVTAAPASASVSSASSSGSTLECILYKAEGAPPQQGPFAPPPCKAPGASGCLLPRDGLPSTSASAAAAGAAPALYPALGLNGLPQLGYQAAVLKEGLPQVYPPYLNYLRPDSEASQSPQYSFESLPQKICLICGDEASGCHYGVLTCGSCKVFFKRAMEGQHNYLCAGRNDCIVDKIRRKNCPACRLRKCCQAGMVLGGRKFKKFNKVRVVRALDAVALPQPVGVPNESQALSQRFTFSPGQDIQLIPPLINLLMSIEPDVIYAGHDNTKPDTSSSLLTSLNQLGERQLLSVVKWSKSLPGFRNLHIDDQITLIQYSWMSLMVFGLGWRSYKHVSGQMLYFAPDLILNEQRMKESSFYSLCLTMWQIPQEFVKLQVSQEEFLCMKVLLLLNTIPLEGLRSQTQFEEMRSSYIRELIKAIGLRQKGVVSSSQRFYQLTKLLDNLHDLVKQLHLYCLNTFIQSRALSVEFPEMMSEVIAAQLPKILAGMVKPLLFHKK
# Procedure, shortened: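 Receptor homogenates from frozen cell pellets in ice-cold KPO4 buffer (10 mM KPO4, 20 mM molybdate, 1 mM EDTA, 5 mM DTT, protease inhibitors), spun 35 000g 1 h at 4 °C. MR: recombinant baculovirus-expressed rat receptor, 2 nM [3H]aldosterone; PR: T-47D cell protein, 5 nM [3H]progesterone.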
# Glucocorticoid receptor [4] = molecular target: T1, Glucocorticoid receptor; test: Glucocorticoid induced transactivation of human tyrosine amino transferase in HepG2 cells; type: functional, cell-based
# [5] = molecular target: Mineralocorticoid receptor (Rattus norvegicus) (UniProt P22199); test: Binding affinity for rat mineralocorticoid receptor
# Glucocorticoid receptor [6] = molecular target: T1, Glucocorticoid receptor; test: Ability to induce human glutamine synthetase in skeletal muscle cells; type: cell-based
# Mineralocorticoid receptor (Rattus norvegicus), sequence (P22199 whole entry, looked up): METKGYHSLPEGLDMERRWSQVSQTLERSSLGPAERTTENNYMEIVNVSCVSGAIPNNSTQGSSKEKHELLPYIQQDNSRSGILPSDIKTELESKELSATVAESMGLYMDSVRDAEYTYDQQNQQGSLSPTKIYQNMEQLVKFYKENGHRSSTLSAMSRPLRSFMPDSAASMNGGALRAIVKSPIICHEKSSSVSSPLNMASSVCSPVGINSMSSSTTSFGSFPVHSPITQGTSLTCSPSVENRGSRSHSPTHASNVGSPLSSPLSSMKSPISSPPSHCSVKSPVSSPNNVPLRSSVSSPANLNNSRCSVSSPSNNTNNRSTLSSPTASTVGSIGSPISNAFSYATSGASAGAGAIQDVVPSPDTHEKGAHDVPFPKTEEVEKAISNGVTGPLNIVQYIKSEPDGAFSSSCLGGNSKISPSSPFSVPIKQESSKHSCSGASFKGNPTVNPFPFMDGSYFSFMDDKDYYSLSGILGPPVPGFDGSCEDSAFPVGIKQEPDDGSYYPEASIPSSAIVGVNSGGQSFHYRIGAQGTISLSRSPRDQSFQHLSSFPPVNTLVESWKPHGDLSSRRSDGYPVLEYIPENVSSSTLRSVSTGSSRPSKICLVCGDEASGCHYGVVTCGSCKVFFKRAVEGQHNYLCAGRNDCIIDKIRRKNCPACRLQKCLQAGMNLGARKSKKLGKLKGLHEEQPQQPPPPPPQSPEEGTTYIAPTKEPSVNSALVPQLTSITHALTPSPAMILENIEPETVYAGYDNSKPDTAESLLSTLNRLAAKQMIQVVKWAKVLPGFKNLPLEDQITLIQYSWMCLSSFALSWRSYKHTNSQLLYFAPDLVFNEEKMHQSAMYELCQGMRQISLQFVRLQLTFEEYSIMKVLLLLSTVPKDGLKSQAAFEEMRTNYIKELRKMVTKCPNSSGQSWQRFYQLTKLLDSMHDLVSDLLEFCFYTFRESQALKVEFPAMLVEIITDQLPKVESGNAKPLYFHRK
Structure (SMILES),EC50 (Glucocorticoid receptor [1]) [nM],IC50 (Androgen receptor) [nM],IC50 (Estrogen receptor) [nM],IC50 (Glucocorticoid receptor [2]) [nM],IC50 (Glucocorticoid receptor [3]) [nM],EC50 (Mus musculus) [nM],IC50 (Progesterone receptor) [nM],EC50 (Glucocorticoid receptor [4]) [nM],IC50 [5] [nM],EC50 (Glucocorticoid receptor [6]) [nM]
C=CCC[C@H](O)[C@H]1CCCC2=Cc3c(cnn3-c3ccc(F)cc3)C[C@@]21C,4.4,> 5000,> 1000,4.2,1.1,5.7,> 1000,256,> 5000,
COc1cc([C@H](O)[C@H]2CCCC3=Cc4c(cnn4-c4ccc(F)cc4)C[C@@]32C)ccc1F,31.3,,,,7.9,20.5,,,,
"C[C@]12C=CC(=O)C=C1CCC1[C@@H]2[C@@H](O)C[C@@]2(C)[C@H]1CC[C@]2(O)C(=O)CO (single isomer, unassigned) [PREDNISOLONE]",,,,,,5.7,,,,
C[C@]12Cc3cnn(-c4ccc(F)cc4)c3C=C1CCC[C@@H]2[C@@H](O)CCC1CC1,8.6,,,,1.5,26.3,,332,,66
C[C@]12Cc3cnn(-c4ccc(F)cc4)c3C=C1CCC[C@@H]2[C@@H](O)c1ccccc1,2.9,> 5000,> 1000,8.4,8.4,111,660,,> 5000,
C[C@]12Cc3cnn(-c4ccc(F)cc4)c3C=C1CCC[C@@H]2[C@@H](O)Cc1ccccc1,13.9,,,,4.2,24.7,,,,
Cc1ccc(C[C@H](O)[C@H]2CCCC3=Cc4c(cnn4-c4ccc(F)cc4)C[C@@]32C)cc1,11.4,,,,3.4,41.5,,,,
CC(C)(O)[C@H]1CCCC2=Cc3c(cnn3-c3ccc(F)cc3)C[C@@]21C,3,,,,1.9,15.1,,83.5,,182
C[C@]12Cc3cnn(-c4ccc(F)cc4)c3C=C1CCC[C@@H]2[C@H](O)c1ccc(F)cc1,,> 5000,> 1000,,,,> 1000,,> 5000,
C[C@]12Cc3cnn(-c4ccc(F)cc4)c3C=C1CCC[C@@H]2[C@@H](O)c1cccc(O)c1,54.2,,,,24.9,179,,,,
C[C@]12Cc3cnn(-c4ccc(F)cc4)c3C=C1CCC[C@@H]2[C@](C)(O)c1ccsc1,1,,,,0.8,5.2,,35.6,,14.2
